From ChEMBL document CHEMBL3576803, “Antimicrobial Phenolic Bisabolanes and Related Derivatives from Penicillium aculeatum SD-321, a Deep Sea Sediment-Derived Fungus” (J Nat Prod, 2015)
≈ marks a conversion by molar mass, not a printed value.

Columns and labels:
[1] = system: Escherichia coli; assay: Antibacterial activity against Escherichia coli EMBLC-1 by microplate assay; format: functional
[2] = system: Staphylococcus aureus; assay: Antibacterial activity against Staphylococcus aureus EMBLC-2 by microplate assay; format: functional
[3] = system: Aeromonas hydrophila; assay: Antibacterial activity against Aeromonas hydrophila QDIO-1 by microplate assay; format: functional
[4] = system: Edwardsiella tarda; assay: Antibacterial activity against Edwardsiella tarda QDIO-2 by microplate assay; format: functional
[5] = system: Micrococcus luteus; assay: Antibacterial activity against Micrococcus luteus QDIO-3 by microplate assay; format: functional
[6] = system: Pseudomonas aeruginosa; assay: Antibacterial activity against Pseudomonas aeruginosa QDIO-4 by microplate assay; format: functional
[7] = system: Vibrio alginolyticus; assay: Antibacterial activity against Vibrio alginolyticus QDIO-5 by microplate assay; format: functional
[8] = system: Vibrio anguillarum; assay: Antibacterial activity against Vibrio anguillarum QDIO-6 by microplate assay; format: functional
[9] = system: Vibrio harveyi; assay: Antibacterial activity against Vibrio harveyi QDIO-7 by microplate assay; format: functional
[10] = system: Vibrio parahaemolyticus; assay: Antibacterial activity against Vibrio parahaemolyticus QDIO-8 by microplate assay; format: functional
[11] = system: Alternaria brassicae; assay: Antifungal activity against Alternaria brassicae QDAU-1 by microplate assay; format: functional
Summary of the method: (§1)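 Phytopathogenic fungal strains came from a research group at Qingdao Agricultural University and are kept at the Key Laboratory of Experimental Marine Biology, Institute of Oceanology, CAS. Tested by microplate assay with amphotericin B as the positive control.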

[12] = system: Colletotrichum gloeosporioides; assay: Antifungal activity against Colletotrichum gloeosporioides QDAU-2 by microplate assay; format: functional; summary of the method: as §1
[13] = system: Gaeumannomyces graminis; assay: Antifungal activity against Gaeumannomyces graminis QDAU-3 by microplate assay; format: functional; summary of the method: as §1
[14] = Toxicity in brine shrimp; format: organism-based; conditions: artemia salina, in vivo; read-out: LD50 (the source's name)

| SMILES | MIC [1] | MIC [2] | MIC [3] | MIC [4] | MIC [5] | MIC [6] | MIC [7] | MIC [8] | MIC [9] | MIC [10] | MIC [11] | MIC [12] | MIC [13] | LC50 [14] |
| --- | --- | --- | --- | --- | --- | --- | --- | --- | --- | --- | --- | --- | --- | --- |
| CC(C)CCC[C@](C)(O)c1ccc(C(=O)O)cc1O | > 32 µg/mL | 32 µg/mL (≈ 120 µM) | > 32 µg/mL | 32 µg/mL (≈ 120 µM) | > 32 µg/mL | > 32 µg/mL | > 32 µg/mL | 32 µg/mL (≈ 120 µM) | 4 µg/mL (≈ 15 µM) | 4 µg/mL (≈ 15 µM) | > 32 µg/mL | 32 µg/mL (≈ 120 µM) | 0.5 µg/mL (≈ 1.88 µM) | > 10 µg/mL |
| Cc1cc(O)cc(Oc2cc(C)cc(OCc3ccc([C@@](C)(O)CCCC(C)C)c(O)c3)c2)c1 | > 32 µg/mL | > 32 µg/mL | > 32 µg/mL | > 32 µg/mL | 1 µg/mL (≈ 2.15 µM) | 32 µg/mL (≈ 68.9 µM) | 2 µg/mL (≈ 4.3 µM) | > 32 µg/mL | > 32 µg/mL | > 32 µg/mL | 0.5 µg/mL (≈ 1.08 µM) | > 32 µg/mL | 32 µg/mL (≈ 68.9 µM) | > 10 µg/mL |
| CC(C)CCC[C@](C)(O)c1ccc(COC(=O)c2ccc([C@@](C)(O)CCCC(C)C)c(O)c2)cc1O | > 32 µg/mL | > 32 µg/mL | > 32 µg/mL | 8 µg/mL (≈ 16 µM) | > 32 µg/mL | > 32 µg/mL | > 32 µg/mL | > 32 µg/mL | > 32 µg/mL | 32 µg/mL (≈ 63.9 µM) | 32 µg/mL (≈ 63.9 µM) | > 32 µg/mL | > 32 µg/mL | > 10 µg/mL |
| CC(C)C(O)CC[C@](C)(O)c1ccc(C(=O)O)cc1O (some centres undefined) | > 32 µg/mL | 32 µg/mL (≈ 113 µM) | 32 µg/mL (≈ 113 µM) | > 32 µg/mL | > 32 µg/mL | > 32 µg/mL | > 32 µg/mL | > 32 µg/mL | 8 µg/mL (≈ 28.3 µM) | 32 µg/mL (≈ 113 µM) | > 32 µg/mL | > 32 µg/mL | > 32 µg/mL | > 10 µg/mL |
| Cc1ccc([C@@]2(C)CCC(=O)O2)c(O)c1 | 32 µg/mL (≈ 155 µM) | 32 µg/mL (≈ 155 µM) | > 32 µg/mL | > 32 µg/mL | > 32 µg/mL | > 32 µg/mL | > 32 µg/mL | > 32 µg/mL | 4 µg/mL (≈ 19.4 µM) | > 32 µg/mL | > 32 µg/mL | 32 µg/mL (≈ 155 µM) | 32 µg/mL (≈ 155 µM) | > 10 µg/mL |
| C/C(=C\CCC(C)C)c1ccc(Cc2c(C)cc(Oc3cc(C)cc(O)c3)cc2O)cc1O | 32 µg/mL (≈ 71.7 µM) | > 32 µg/mL | > 32 µg/mL | > 32 µg/mL | 8 µg/mL (≈ 17.9 µM) | 4 µg/mL (≈ 8.96 µM) | 8 µg/mL (≈ 17.9 µM) | 32 µg/mL (≈ 71.7 µM) | > 32 µg/mL | 32 µg/mL (≈ 71.7 µM) | 32 µg/mL (≈ 71.7 µM) | 32 µg/mL (≈ 71.7 µM) | 32 µg/mL (≈ 71.7 µM) | > 10 µg/mL |
| CC(C)(O)CCC[C@](C)(O)c1ccc(C(=O)O)cc1O | 32 µg/mL (≈ 113 µM) | > 32 µg/mL | 32 µg/mL (≈ 113 µM) | > 32 µg/mL | > 32 µg/mL | > 32 µg/mL | > 32 µg/mL | 32 µg/mL (≈ 113 µM) | > 32 µg/mL | 32 µg/mL (≈ 113 µM) | > 32 µg/mL | > 32 µg/mL | > 32 µg/mL | > 10 µg/mL |
| C=C(CCCC(C)C)c1ccc(C(=O)O)cc1O | > 32 µg/mL | 32 µg/mL (≈ 129 µM) | > 32 µg/mL | > 32 µg/mL | > 32 µg/mL | > 32 µg/mL | > 32 µg/mL | > 32 µg/mL | 4 µg/mL (≈ 16.1 µM) | 32 µg/mL (≈ 129 µM) | > 32 µg/mL | > 32 µg/mL | 0.5 µg/mL (≈ 2.01 µM) | > 10 µg/mL |
| C=C(C)CCC[C@](C)(O)c1ccc(C(=O)O)cc1O [11-DEHYDROSYDONIC ACID] | > 32 µg/mL | 32 µg/mL (≈ 121 µM) | > 32 µg/mL | > 32 µg/mL | 32 µg/mL (≈ 121 µM) | > 32 µg/mL | > 32 µg/mL | > 32 µg/mL | 4 µg/mL (≈ 15.1 µM) | 32 µg/mL (≈ 121 µM) | > 32 µg/mL | 32 µg/mL (≈ 121 µM) | > 32 µg/mL | > 10 µg/mL |
| C[C@@H]1[C@H](O)[C@@H](C)/C=C/C=C/C=C/C=C/C=C/C=C/C=C/[C@H](O[C@@H]2O[C@H](C)[C@@H](O)[C@H](N)[C@@H]2O)C[C@@H]2O[C@](O)(C[C@@H](O)C[C@@H](O)[C@H](O)CC[C@@H](O)C[C@@H](O)CC(=O)O[C@H]1C)C[C@H](O)[C@H]2C(=O)O [AMPHOTERICIN B] | – | – | – | – | – | – | – | – | – | – | 32 µg/mL (≈ 34.6 µM) | 32 µg/mL (≈ 34.6 µM) | 64 µg/mL (≈ 69.3 µM) | – |
| O=C(N[C@H](CO)[C@H](O)c1ccc([N+](=O)[O-])cc1)C(Cl)Cl [CHLORAMPHENICOL] | 4 µg/mL (≈ 12.4 µM) | 0.5 µg/mL (≈ 1.55 µM) | 4 µg/mL (≈ 12.4 µM) | 8 µg/mL (≈ 24.8 µM) | 8 µg/mL (≈ 24.8 µM) | 8 µg/mL (≈ 24.8 µM) | 0.5 µg/mL (≈ 1.55 µM) | 0.5 µg/mL (≈ 1.55 µM) | 4 µg/mL (≈ 12.4 µM) | 0.5 µg/mL (≈ 1.55 µM) | – | – | – | – |
